According to article PMC7880896 (European journal of medicinal chemistry, 2020):
Like-named read-outs stand apart in the source and are kept apart here.

Experiments:
[1] = system: U87MG cells; assay: MTT antiproliferative assay on U87MG glioblastoma cells; assay type: cell-based, human; conditions: for viability at 10 µM: Homo sapiens, U-87 MG, read-out: % Viability U87MG, 10 μM, ± SD
[2] = system: HEK293 cells; assay: MTT cytotoxicity assay on HEK293 healthy cell line; assay type: cell-based, human
Procedure, shortened: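 HEK293 cells were seeded 24 h before treatment. Compound was dissolved in DMSO (<1%) and diluted in DMEM, tested up to 100 μM. After 24 and 48 h exposure, wells were washed with D-PBS, and MTT from a 5 mg/mL stock was added for 4 h. Formazan was solubilised in DMSO and absorbance read at 540 nm. At least three independent experiments; IC50 given as mean ± SD.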

[3] = biological target: T1, human adenosine A1 receptor (Homo sapiens, UniProt P30542); assay: Adenosine A1 receptor radioligand binding; conditions: read-out: Inhibition of A1 receptor radioligand binding
T1 sequence (P30542 1-326): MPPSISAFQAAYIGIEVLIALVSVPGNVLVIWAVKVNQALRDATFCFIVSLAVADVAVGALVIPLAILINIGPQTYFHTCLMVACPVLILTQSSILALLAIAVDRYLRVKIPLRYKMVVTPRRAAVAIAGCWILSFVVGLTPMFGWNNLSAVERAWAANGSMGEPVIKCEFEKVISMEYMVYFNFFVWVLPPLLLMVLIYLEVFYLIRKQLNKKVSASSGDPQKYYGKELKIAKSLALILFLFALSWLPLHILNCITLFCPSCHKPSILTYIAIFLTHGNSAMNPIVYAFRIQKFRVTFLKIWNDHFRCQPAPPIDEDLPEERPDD
Procedure, shortened: (§1)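 Membranes came from CHO cells expressing recombinant human A1 and HEK293 cells expressing human A2A. Cells were homogenised, centrifuged at 4°C and stored in buffer with 3 U/mL adenosine deaminase. Test compound (1 μM) was incubated with A1 membranes (40 μg) plus 2 nM [3H]DPCPX, or A2A membranes (20 μg) plus 15 nM [3H]ZM241385. Incubation was 60 min, 25°C, in 50 mM Tris-HCl pH 7.4 with 10 mM MgCl2. Bound ligand was GF/B-filtered and scintillation-counted.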

[4] = biological target: human adenosine A2A receptor (Homo sapiens, UniProt P29274); assay: Adenosine A2A receptor radioligand binding; conditions: read-out: Inhibition of A2A receptor radioligand binding
Procedure, shortened: as §1

[5] = system: MCF7 cells; assay: MTT antiproliferative assay on MCF7 cells; assay type: cell-based, human; conditions: read-out: IC50 MCF7, mean ± SD
Procedure, shortened: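 MCF7 cells were kept in DMEM/F-12 with 10% FBS, penicillin/streptomycin and L-glutamine, passaged every 3 days, and seeded 24 h before treatment. Compound was dissolved in DMSO (<1%) and diluted in DMEM. After 24 and 48 h exposure, cells were washed with D-PBS and given MTT from a 5 mg/mL stock for 4 h. Formazan was dissolved in DMSO and read at 540 nm. At least three independent experiments; mean ± SD.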

[6] = system: U87MG cell line; conditions: read-out: IC50 on U87MG cell line; cited from earlier work
[7] = Homo sapiens, HEK293, read-out: IC50 HEK293

Sequence of human adenosine A2A receptor (P29274 whole entry): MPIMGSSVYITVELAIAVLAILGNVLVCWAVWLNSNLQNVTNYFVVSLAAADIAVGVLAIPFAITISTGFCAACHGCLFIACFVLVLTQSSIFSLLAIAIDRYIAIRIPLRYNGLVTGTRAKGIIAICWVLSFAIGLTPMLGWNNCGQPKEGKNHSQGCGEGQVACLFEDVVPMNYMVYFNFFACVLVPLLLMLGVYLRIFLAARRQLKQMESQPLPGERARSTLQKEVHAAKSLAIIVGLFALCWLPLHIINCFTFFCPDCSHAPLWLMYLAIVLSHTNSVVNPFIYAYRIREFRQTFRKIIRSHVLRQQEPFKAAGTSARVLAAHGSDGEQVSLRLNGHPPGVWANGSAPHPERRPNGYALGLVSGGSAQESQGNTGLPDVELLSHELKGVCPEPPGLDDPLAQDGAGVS

Row | Compound | IC50 [2, 7] | other results
1 | COc1ccc(-c2nc(SCC(=O)c3sc(-c4ccccc4)nc3C)[nH]c(=O)c2C#N)cc1OC [Compound 4d, 4-(3,4-dimethoxyphenyl)-2-((2-(4-methyl-2-phenylthiazol-5-yl)-2-oxoethyl)thio)-6-oxo-1,6-dihydropyrimidine-5-carbonitrile] |  | viability at 10 µM [1]: < 70%
2 | Cc1nc(-c2ccccc2)sc1C(=O)CSc1nc(-c2cccc(Cl)c2)c(C#N)c(=O)[nH]1 [Compound 4e, 4-(3-chlorophenyl)-2-((2-(4-methyl-2-phenylthiazol-5-yl)-2-oxoethyl)thio)-6-oxo-1,6-dihydropyrimidine-5-carbonitrile] | > 100 µM | 
3 | Cc1nc(-c2ccccc2)sc1C(=O)CSc1nc(-c2ccc(Cl)cc2)c(C#N)c(=O)[nH]1 [Compound 4f, 4-(4-chlorophenyl)-2-((2-(4-methyl-2-phenylthiazol-5-yl)-2-oxoethyl)thio)-6-oxo-1,6-dihydropyrimidine-5-carbonitrile] | > 100 µM | 
4 | Cc1nc(-c2ccccc2)sc1C(=O)CSc1nc(-c2ccc3c(c2)OCO3)c(C#N)c(=O)[nH]1 [Compound 4h, 4-(benzo[d][1,3]dioxol-5-yl)-2-((2-(4-methyl-2-phenylthiazol-5-yl)-2-oxoethyl)thio)-6-oxo-1,6-dihydropyrimidine-5-carbonitrile] | > 100 µM | 
5 | COc1ccc(-c2nc(C)c(C(=O)CSc3nc(-c4ccccc4)c(C#N)c(=O)[nH]3)s2)cc1 [Compound 4i, 2-((2-(2-(4-methoxyphenyl)-4-methylthiazol-5-yl)-2-oxoethyl)thio)-6-oxo-4-phenyl-1,6-dihydropyrimidine-5-carbonitrile] | > 100 µM | 
6 | COc1ccc(-c2nc(C)c(C(=O)CSc3nc(-c4cccc(OC)c4)c(C#N)c(=O)[nH]3)s2)cc1 [Compound 4j, 4-(3-methoxyphenyl)-2-((2-(2-(4-methoxyphenyl)-4-methylthiazol-5-yl)-2-oxoethyl)thio)-6-oxo-1,6-dihydropyrimidine-5-carbonitrile] |  | viability at 10 µM [1]: < 70%
7 | COc1ccc(-c2nc(C)c(C(=O)CSc3nc(-c4ccc(OC)cc4)c(C#N)c(=O)[nH]3)s2)cc1 [Compound 4k, 4-(4-methoxyphenyl)-2-((2-(2-(4-methoxyphenyl)-4-methylthiazol-5-yl)-2-oxoethyl)thio)-6-oxo-1,6-dihydropyrimidine-5-carbonitrile] | > 100 µM | 
8 | COc1ccc(-c2nc(C)c(C(=O)CSc3nc(-c4ccc(OC)c(OC)c4)c(C#N)c(=O)[nH]3)s2)cc1 [Compound 4l, 4-(3,4-dimethoxyphenyl)-2-((2-(2-(4-methoxyphenyl)-4-methylthiazol-5-yl)-2-oxoethyl)thio)-6-oxo-1,6-dihydropyrimidine-5-carbonitrile] |  | viability at 10 µM [1]: < 70%
9 | COc1ccc(-c2nc(C)c(C(=O)CSc3nc(-c4cccc(Cl)c4)c(C#N)c(=O)[nH]3)s2)cc1 [Compound 4m, 4-(3-chlorophenyl)-2-((2-(2-(4-methoxyphenyl)-4-methylthiazol-5-yl)-2-oxoethyl)thio)-6-oxo-1,6-dihydropyrimidine-5-carbonitrile] | > 100 µM | 
10 | COc1ccc(-c2nc(C)c(C(=O)CSc3nc(-c4ccc5c(c4)OCO5)c(C#N)c(=O)[nH]3)s2)cc1 [Compound 4p, 4-(benzo[d][1,3]dioxol-5-yl)-2-((2-(2-(4-methoxyphenyl)-4-methylthiazol-5-yl)-2-oxoethyl)thio)-6-oxo-1,6-dihydropyrimidine-5-carbonitrile] | > 100 µM | 
11 | Cc1nc(-c2ccc(Cl)cc2)sc1C(=O)CSc1nc(-c2ccccc2)c(C#N)c(=O)[nH]1 [Compound 4q, 2-((2-(2-(4-chlorophenyl)-4-methylthiazol-5-yl)-2-oxoethyl)thio)-6-oxo-4-phenyl-1,6-dihydropyrimidine-5-carbonitrile] | > 100 µM | 
12 | COc1ccc(-c2nc(SCC(=O)c3sc(-c4ccc(Cl)cc4)nc3C)[nH]c(=O)c2C#N)cc1 [Compound 4s, 2-((2-(2-(4-chlorophenyl)-4-methylthiazol-5-yl)-2-oxoethyl)thio)-4-(4-methoxyphenyl)-6-oxo-1,6-dihydropyrimidine-5-carbonitrile] | > 100 µM | 
13 | COc1ccc(-c2nc(SCC(=O)c3sc(-c4ccc(Cl)cc4)nc3C)[nH]c(=O)c2C#N)cc1OC [Compound 4t, 2-((2-(2-(4-chlorophenyl)-4-methylthiazol-5-yl)-2-oxoethyl)thio)-4-(3,4-dimethoxyphenyl)-6-oxo-1,6-dihydropyrimidine-5-carbonitrile] | > 100 µM | 
14 | COc1ccc(-c2nc(SCC(=O)c3sc(-c4ccccc4)nc3C)nc(N)c2C#N)cc1 [Compound 5b, 4-amino-6-(4-methoxyphenyl)-2-((2-(4-methyl-2-phenylthiazol-5-yl)-2-oxoethyl)thio)pyrimidine-5-carbonitrile] | > 100 µM | 
15 | Cc1nc(-c2ccccc2)sc1C(=O)CSc1nc(N)c(C#N)c(-c2ccc(Cl)cc2)n1 [Compound 5c, 4-amino-6-(4-chlorophenyl)-2-((2-(4-methyl-2-phenylthiazol-5-yl)-2-oxoethyl)thio)pyrimidine-5-carbonitrile] | > 100 µM | inhibition at 1 µM [3]: -23%
16 | COc1ccc(-c2nc(C)c(C(=O)CSc3nc(N)c(C#N)c(-c4ccccc4)n3)s2)cc1 [Compound 5d, 4-amino-2-((2-(2-(4-methoxyphenyl)-4-methylthiazol-5-yl)-2-oxoethyl)thio)-6-phenylpyrimidine-5-carbonitrile] | > 100 µM | 
17 | COc1ccc(-c2nc(C)c(C(=O)CSc3nc(N)c(C#N)c(-c4ccc(OC)cc4)n3)s2)cc1 [Compound 5e, 4-amino-6-(4-methoxyphenyl)-2-((2-(2-(4-methoxyphenyl)-4-methylthiazol-5-yl)-2-oxoethyl)thio)pyrimidine-5-carbonitrile] | > 100 µM | cytotoxic effect on HEK293 (in words) ([2]; healthy cell line): no cytotoxic effect even at high concentrations; inhibition at 1 µM [4]: -18%
18 | Cc1nc(-c2ccc(Cl)cc2)sc1C(=O)CSc1nc(N)c(C#N)c(-c2ccccc2)n1 [Compound 5g, 4-amino-2-((2-(2-(4-chlorophenyl)-4-methylthiazol-5-yl)-2-oxoethyl)thio)-6-phenylpyrimidine-5-carbonitrile] | > 100 µM | 
19 | COc1ccc(-c2nc(SCC(=O)c3sc(-c4ccc(Cl)cc4)nc3C)nc(N)c2C#N)cc1 [Compound 5h, 4-amino-2-((2-(2-(4-chlorophenyl)-4-methylthiazol-5-yl)-2-oxoethyl)thio)-6-(4-methoxyphenyl)pyrimidine-5-carbonitrile] | > 100 µM | inhibition at 1 µM [4]: -22%
20 | N.N.[Cl][Pt][Cl] [cisplatin, reference compound] |  | IC50 [5]: 2.51 ± 0.29 µM; IC50 ([2]; read-out: IC50 HEK293, MTT, mean ± SD, ND = viability higher than 50% at 100 μM): 8.44 ± 0.86 µM; IC50 ([1]; read-out: IC50 U87MG, MTT, mean ± SD): 1.67 ± 0.04 µM
21 | Cn1nnc2c(C(N)=O)ncn2c1=O [temozolomide] |  | IC50 [6]: 130 to 171 µM
